CHOP inh: inhibitors of CHOP induction in ER stress response | CHO-K1 CHOP-promoter luciferase, tunicamycin-induced, 15-18 h | inhibition, % at 10 µM | 220,000 tested, 3.8% active | AID 2732;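 active means compounds that reduced the stress-induced luciferase reporter signal by more than about 70% of percent inhibition, limit read from the data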;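 further: 0% = tunicamycin plus vehicle and 100% = wells without tunicamycin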
TbMetRS inhib: blocks T. brucei methionyl-tRNA synthetase activity. purified T. brucei MetRS, ATP depletion, Kinase-Glo luminescence. inhibition, % at 11.9 µM. 360,000 tested, 0.4% active;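 active means inhibition above a per-plate cutoff of the control wells' mean inhibition plus 3 SD, cut at about 5.5% in these data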;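 further: 0% = DMSO wells median and 100% = median of wells with control inhibitor compound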
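Material: T. brucei methionyl-tRNA synthetase, purified; reagent: substrates ATP, L-methionine and bulk Escherichia coli tRNA; dosing: 11.9 µM single point; timing: 15 min plus 2 h at 25 °C; detection: luminescence of leftover ATP; evaluation: % inhibition; control set: DMSO-only wells as low control; replicates: singlicate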
XBP1 UPR activ: adaptive UPR (XBP1) activation; 330,000 tested, 0.33% active; CHO-XBP1 luciferase reporter, IRE1-XBP1 UPR activation, luminescence; percent of tunicamycin response, DMSO as zero; activation, % at 20 µM;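 active means versus positive control, 20 µM dose yields 30% or more activation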;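 further: 100% = tunicamycin at 10 µg/mL and 0% = DMSO only wells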
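Material: CHO-XBP1 cells stably carrying IRE1-XBP1-driven luciferase reporter | Medium: F12 with 10% serum | Compound dosing: 20 µM single concentration, DMSO 1% | Incubation: Overnight seeding at 37 °C, 6 h compound treatment at 37 °C | Detection: Steady-Glo luminescence read | Read-out basis: % activation of reporter signal versus tunicamycin and DMSO controls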
UPR CHOP act: activators of apoptotic arm of unfolded protein response (CHOP); CHO-CHOP luciferase reporter, UPR activation, luminescence; percent of tunicamycin response over DMSO baseline; activation, % at 10 µM; 330,000 tested, 0.34% active; AID 449763;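 active means at 10 µM dose, activation of 40% or more, normalized to positive control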;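 further: 100% = tunicamycin at 10 µg/mL and 0% = DMSO alone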
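System: CHO-CHOP luciferase reporter cell line | Buffer or medium: F12 medium containing 10% fetal bovine serum | Doses: One dose, 10 µM in 0.5% DMSO | Times: 6 h compound exposure at 37 °C after overnight seeding | Signal: Luciferase luminescence | Read-out: % activation vs tunicamycin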
V-ATPase pH: yeast V-ATPase proton transport regulation by pHLuorin; 350,000 tested, 0.37% active; response, % at 10 µM; S. cerevisiae, pHLuorin cytosolic pH fluorescence; in the data active means response mostly above about 7.3%, no sharp cut-off; inactive means mostly below about 5.4%; further: actives read high
CHOP confirm: confirmation of CHOP induction inhibitors; shares compounds with CHOP inh; CHO-CHOP promoter luciferase reporter, tunicamycin-induced, luminescence; inhibition, % at 10 µM; 2,100 tested, 45% active; AID 504437;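 active means mean of three repeat readings of reporter signal inhibition above a set limit, cut at about 70% in these data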;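 further: 0% = tunicamycin plus vehicle and 100% = wells lacking tunicamycin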
An asterisk follows results filed as active; . = no result given. This is one part of a sample in which hits are shown more often than they occur.

SMILES	CHOP inh	TbMetRS inhib	XBP1 UPR activ	UPR CHOP act	V-ATPase pH	CHOP confirm
OC(c1nc2ccccc2[nH]1)C(O)c1nc2ccccc2[nH]1 (stereo not drawn)	.	0	-1	4	-4	.
COc1cccc(N2CCN(c3ncnc4c3[nH]c3ccccc34)CC2C)c1 (stereo not drawn)	109*	.	-11	-6	.	117*
Cc1ccc2nc(NC(=O)C3CCN(S(=O)(=O)c4cc([N+](=O)[O-])ccc4Cl)CC3)sc2c1	97*	-1	4	9	-4	89*
Cc1ccc(-n2c(N)c(C(=O)Nc3c(C)n(C)n(-c4ccccc4)c3=O)c3nc4ccccc4nc32)cc1	107*	0	-2	0	3	55
O=C(Nc1ccn(Cc2c(F)c(F)cc(F)c2F)n1)c1ccc(COc2ccccc2Cl)cc1	46	-2	0	2	0	.
CN(C)C(CNC(=O)c1ccc(NS(=O)(=O)c2ccc(F)c(F)c2)cc1)c1ccccc1 (stereo not drawn)	.	0	-2	0	-1	.
CSCCC(NS(=O)(=O)c1ccc(Cl)cc1)C(=O)OCc1cccc(Cl)c1 (stereo not drawn)	106*	0	0	1	1	68
COc1ccc(C(=O)c2c(C(F)(F)F)oc3c2C(=O)c2ccccc2C3=O)cc1	106*	-1	-3	-1	1	117*
CC(C)NC(=O)CC(c1ccccc1)c1cc(Br)ccc1O (stereo not drawn)	23	0	0	-1	-3	.
CN(CC(=O)Nc1ccc(OC(F)(F)F)cc1)C(=O)Cc1c(Cl)cccc1Cl	.	0	0	1	3	.
Cc1nn(C)c(C)c1NC(=O)CSc1nc(Cc2ccccc2)nc2c1cnn2-c1ccccc1	.	0	1	-2	7	.
Cc1cc2ccccn2c1C(=O)c1cccc([N+](=O)[O-])c1	38	-1	2	-1	1	.
CC(C)(C)c1ccc(OCCNC(=S)Nc2ccccc2)cc1	104*	0	2	0	-3	72*
COc1cc2nc(CSc3nc(-c4ccc(F)cc4)cs3)[nH]c(=O)c2cc1OC	105*	1	-3	1	3	51
O=C(/C=C/c1ccccc1)Nc1cccc(C(=O)O)c1	97*	0	-13	-10	1	116*
COCCOC(=O)c1c(NC(=O)CN2CCc3ccccc32)sc(C(N)=O)c1C	-3	-1	-3	-2	1	.
CCC1C(c2ccccc2)N(C)C(c2ccccc2)CC1(O)c1ccccc1 (stereo not drawn)	99*	0	9	0	2	43
O=C(Nc1ccccc1N1CCN(C(=O)c2ccccc2)CC1)c1cc2ccccc2o1	98*	-1	4	4	-1	26
Cc1ccc(-n2nnnc2CCl)cc1	108*	-1	.	.	2	-50
C=C(C)COc1ccc(-c2nc(N)ncc2-c2ccc(OC)c(OC)c2)c(O)c1	.	0	1	0	0	.
COc1cc(NC(=O)COc2ccccc2[N+](=O)[O-])ccc1NC(=O)c1cccs1	104*	0	.	.	-4	105*
Cc1ccc2nc(Nc3ccc4[nH]c(=O)[nH]c4c3)c(-n3nc(C)cc3C)nc2c1	104*	0	4	2	0	114*
COc1ccc(NC(=O)CN2CCCC(C)C2)c([N+](=O)[O-])c1 (stereo not drawn)	101*	0	2	3	2	40
Cc1cc(C)cc(-n2c(N)c(C(=O)Nc3c(C)n(C)n(-c4ccccc4)c3=O)c3nc4ccccc4nc32)c1	105*	1	1	10	2	39
CC(=O)OCC1=C(C(=O)O)N2C(=O)C(NC(=O)c3ccc(COc4cccc(Cl)c4Cl)o3)C2SC1 (stereo not drawn)	-20	0	-2	0	3	.
SMILES	CHOP inh	TbMetRS inhib	XBP1 UPR activ	UPR CHOP act	V-ATPase pH	CHOP confirm
CC(=O)Nc1cc2nn(-c3ccccc3)nc2cc1Cl	-9	-1	2	1	-5	.
Clc1ccccc1/C=N/NC1=Nc2cccc3cccc1c23	98*	-2	15	8	1	-22
Cc1ccc2sc(N(CCCN(C)C)C(=O)c3nc4ccccc4s3)nc2c1C	104*	1	17	3	-14	96*
Cn1cc(CN2CCC(C(=O)NC(c3ccc(-c4ccccc4)cc3)c3cnccn3)CC2)c2ccccc21 (stereo not drawn)	.	0	.	.	.	.
Cc1cc(C2=NNC(=NC3CC3)SC2)c(C)n1-c1ccccc1F	105*	-1	-7	-12	-2	125*
O=c1c2ccccc2nc2n1CCN2Cc1ccc(Cl)cc1	99*	0	-3	3	2	95*
O=C(c1nnsc1S(=O)(=O)c1ccc(Cl)cc1)N1CCOCC1	102*	0	-6	28	2	95*
CCOc1ccc(N2C(=O)/C(=C\c3ccc(O)c(OC)c3)S(=O)(=O)C2c2cccc([N+](=O)[O-])c2)cc1 (stereo not drawn)	104*	0	4	5	-1	80*
O=C1C=CC(=O)N1N(c1ccccc1)c1ccccc1	107*	-1	-4	0	0	118*
CCCN(C)C[C@H]1OCc2cnnn2CCCC(=O)N([C@H](C)CO)C[C@@H]1C	.	0	.	.	.	.
O=C(COC(=O)/C=C/c1cccc(C(F)(F)F)c1)NCc1ccco1	.	0	3	0	2	.
N#Cc1c(NCCN)nc(-c2ccccc2)c2c1CCCC2	108*	-1	-2	-2	3	59
CC(C)OCCCNC(=O)C1CCC(CNS(=O)(=O)c2ccccc2)CC1 (stereo not drawn)	19	1	-2	4	1	.
O=C(c1ccco1)N1CCN(c2c(-c3ccccc3)c3cc(Cl)ccc3[nH]c2=O)CC1	97*	0	-4	0	0	115*
C=CCc1cccc(/C=N/NC(=O)C[n+]2ccccc2)c1O	.	0	-2	2	-3	.
Cc1cccc(Nc2nc(N)c([N+](=O)[O-])c(NCc3ccccc3)n2)c1	102*	3	3	2	-2	25
COc1cccc(NC(=O)Cn2c3ccc(F)cc3c3nc4n(c(=O)c32)CCCS4)c1	.	0	0	1	2	.
O=C(O)c1ccccc1CSc1nnc2c(n1)[nH]c1ccccc12	14	0	0	0	1	.
COc1ccc(/C=C2/CCc3ccccc3C2=O)cc1CN1CCOCC1	-67	-1	-1	3	-1	.
